The source of these data is ChEMBL document CHEMBL1938383, “Novel 5- and 6-subtituted benzothiazoles with improved physicochemical properties: potent S1P₁ agonists with in vivo lymphocyte-depleting activity” (Bioorg Med Chem Lett, 2012).

The target of series [1] is T1, Sphingosine 1-phosphate receptor 3 (Homo sapiens, UniProt Q99500). Description: Agonist activity at human S1P3 receptor expressed in CHO cells coexpressing Gq/i5 protein by calcium flux assay. It is filed as functional, cell-based. In a few lines: (§1)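 Ca²⁺ flux read-out in CHO cells stably co-expressing human S1P3 and chimeric Gq/i5 G-protein.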
T1 sequence (Q99500 whole entry): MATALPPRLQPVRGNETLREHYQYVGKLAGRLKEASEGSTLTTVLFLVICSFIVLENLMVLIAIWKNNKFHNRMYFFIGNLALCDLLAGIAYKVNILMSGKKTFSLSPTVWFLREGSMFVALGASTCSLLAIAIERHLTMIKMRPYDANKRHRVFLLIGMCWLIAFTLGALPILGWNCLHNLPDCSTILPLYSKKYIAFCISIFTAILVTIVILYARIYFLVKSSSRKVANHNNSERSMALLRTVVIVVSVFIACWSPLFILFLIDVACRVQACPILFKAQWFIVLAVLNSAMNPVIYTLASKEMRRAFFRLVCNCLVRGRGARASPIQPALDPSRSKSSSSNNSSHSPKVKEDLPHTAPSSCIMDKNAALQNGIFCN
A general note: Calcium flux is commonly read through the fluorescence of an indicator in the cells.

For series [2], the target named is T2, Sphingosine 1-phosphate receptor 1 (Homo sapiens, UniProt P21453). In words: Agonist activity at human S1P1 receptor expressed in U20S cells coexpressing eGFP assessed as receptor internalization after 1 hr by microscopy analysis relative to S1P1. Conditions: U2OS. The format is functional, cell-based. Summed up: (§2)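 hS1P1–eGFP U2OS cells held in serum-free medium 2 h, then exposed to compound 1 h at 37 °C. Cells fixed in 4% formaldehyde, nuclei stained with Hoechst, imaged by automated microscopy. Potency and efficacy from GFP-containing endosomes per cell plotted against concentration. Efficacy expressed relative to 0.200 µM S1P.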
T2 sequence (P21453 whole entry): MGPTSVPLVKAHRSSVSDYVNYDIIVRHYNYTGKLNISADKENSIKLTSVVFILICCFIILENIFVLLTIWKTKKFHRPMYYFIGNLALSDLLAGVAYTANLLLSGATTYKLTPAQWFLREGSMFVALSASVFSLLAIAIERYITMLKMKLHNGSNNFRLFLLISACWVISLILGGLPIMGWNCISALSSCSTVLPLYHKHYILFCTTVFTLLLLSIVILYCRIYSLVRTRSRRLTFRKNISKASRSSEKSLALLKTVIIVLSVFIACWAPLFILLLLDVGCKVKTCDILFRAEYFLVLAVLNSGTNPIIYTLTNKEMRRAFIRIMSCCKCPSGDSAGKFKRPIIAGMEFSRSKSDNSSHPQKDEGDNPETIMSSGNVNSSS

Series [3] is filed under the species Homo sapiens. Description: Selectivity ratio of EC50 for human S1P3 receptor to EC50 for human S1P1 receptor.
The target of series [4] is T2, Sphingosine 1-phosphate receptor 1. Description: Agonist activity at human S1P1 receptor expressed in U20S cells coexpressing eGFP assessed as receptor internalization after 1 hr by microscopy analysis. It is filed as functional, cell-based, U2OS. Summed up:
as §2

Series [5] concerns the target T1, Sphingosine 1-phosphate receptor 3. In words: Agonist activity at human S1P3 receptor expressed in CHO cells coexpressing Gq/i5 protein by calcium flux assay relative to control. It is filed as functional, cell-based. Summed up: as §1
The test system of series [6] is Rattus norvegicus. In words: Immunosuppressive activity in Lewis rat assessed as reduction of circulating lymphocytes at 10 mg/kg, po after 4 hrs. Details: scale not given: the % may be the effect or the level left. The format is functional. Summed up: (§3)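 Female Lewis rats (250 g, 6–8 wk), acclimatized ≥1 week, N = 5/group. Given vehicle (20% captisol in water) or 10 mg/kg compound in 20% captisol/water by oral gavage (10 mL/kg). Killed by CO₂ 4 h post-dose, blood taken by cardiac puncture. Total blood lymphocytes counted and total plasma concentration measured. Significance vs vehicle by ANOVA/Dunnett's test.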

Series [7] is described as follows: Ratio of plasma concentration in Lewis rat at 10 mg/kg, po after 4 hrs to EC50 for human S1P1 receptor expressed in U20S cells. Details: dose 10 mg/kg, route oral. Conditions: in vivo. It is filed as ADME, organism-based.
The nature of series [8]: Plasma concentration in Lewis rat at 10 mg/kg, po after 4 hrs. The format is ADME, organism-based. Details: dose 10 mg/kg, route oral. In a few lines: as §3
The subject of series [9] is Rattus norvegicus. Description: Immunosuppressive activity in Lewis rat assessed as reduction of circulating lymphocytes at 1 mg/kg, po after 24 hrs. It is filed as functional. Details: scale not given: the % may be the effect or the level left.

A word on the EC50: it is the midpoint of the concentration-response curve. In the case of `O=C(O)C1CN(Cc2ccc(-c3nc4ccc(C5(c6ccccn6)CC5)cc4s3)c(F)c2)C1`, the EC50 is greater than 25 µM in [1] and 0.24 µM in series [4]. In series [2], the Efficacy was 90%. The Ratio EC50 in [3] is greater than 105.

For `CC(c1ccc2nc(-c3ccc(CN4CC(C(=O)O)C4)cc3F)sc2c1)c1ccccn1` (racemic), the EC50 in series [1] was greater than 25 µM; in series [4], 0.57 µM. Further, the Efficacy in [2] was 79%.

As for `CCC(c1ccc2nc(-c3ccc(CN4CC(C(=O)O)C4)cc3F)sc2c1)c1ccccn1` (single isomer, unassigned; (+)) [listing 1 of 2 here], the Efficacy in [5] worked out at 30%; in series [2], 93%.

As for `CC(c1ccc2sc(-c3ccc(CN4CC(C(=O)O)C4)cc3F)nc2c1)c1ccccn1` (racemic), the EC50 was greater than 25 µM in series [1] and 2.37 µM in series [4]. Moreover, the Efficacy in [2] came out at 62%.

For `O=C(O)C1CN(Cc2ccc(-c3nc4ccc(C(=O)N5CCCC5)cc4s3)c(F)c2)C1`, the EC50 in series [1] is greater than 25 µM; in series [4], greater than 20 µM.

`CCC1SCCN1C(=O)c1ccc2nc(-c3ccc(CN4CC(C(=O)O)C4)cc3F)sc2c1` (single isomer, unassigned; (+)) [listing 1 of 2 here]: the Activity in series [6] is reported as 55%. Moreover, the EC50 in [1] came to 0.39 µM; in [4] it was 0.017 µM. Also, the Ratio in [7] stood at 10. In series [8] (in vivo, 4 h), the concentration stood at 190 nM.

With `CCC1SCCN1C(=O)c1ccc2nc(-c3ccc(CN4CC(C(=O)O)C4)cc3F)sc2c1` (stereo in doubt; (-)-11f) [listing 1 of 2 here], the Activity in series [6] turned out to be 24%. Also, the EC50 in series [1] is 6.24 µM; in series [4], 0.15 µM. In series [8] (Lewis, plasma), the concentration at 4 h came to 130 nM.

`CCC1SCCN1C(=O)c1ccc2nc(-c3ccc(CN4CC(C(=O)O)C4)cc3F)sc2c1` (stereo in doubt; (-)-11f) [listing 2 of 2 here]: the results for the Efficacy in [5] and in series [2] were 36% and 106%, respectively.

Regarding `O=C(O)C1CN(Cc2ccc(-c3nc4ccc(C(=O)N5CCSC5)cc4s3)c(F)c2)C1`, the 50% effective concentration (EC50) in series [1] is 7.42 µM; in [4], 2.71 µM. Further, the Efficacy in series [5] worked out at 21%; in [2], 110%.

For the compound `O=C(O)C1CN(Cc2ccc(-c3nc4ccc(Cc5ccccn5)cc4s3)c(F)c2)C1`, the EC50 in series [1] was greater than 25 µM; in series [4] it was 1.96 µM. In series [2], the Efficacy is 71%.

Regarding `CC(C)C1SCCN1C(=O)c1ccc2nc(-c3ccc(CN4CC(C(=O)O)C4)cc3F)sc2c1` (racemic), the EC50 in [1] came out at 0.9 µM; in [4] it was 0.049 µM. For the same compound, the Efficacy in series [5] is 87%; in [2], 96%.

For the compound `O=C(O)C1CN(Cc2ccc(-c3nc4cc(Cc5ccccn5)ccc4s3)c(F)c2)C1`, the EC50 is greater than 25 µM in series [1] and 0.68 µM in series [4]. Also, the Efficacy in series [2] was 94%. Also, in [3], the Ratio EC50 was greater than 37.

Turning to `O=C(O)C1CN(Cc2ccc(-c3nc4ccc(C(=O)N5CCCCC5)cc4s3)c(F)c2)C1`, the figures for the EC50 in series [1] and in series [4] were greater than 25 µM and 1.17 µM, respectively. For the same compound, the Efficacy in series [2] was determined as 95%.

Take `O=C(O)C1CN(Cc2ccc(-c3nc4ccc(C5(c6ccccc6)CC5)nc4s3)c(F)c2)C1`: the EC50 in series [1] turned out to be 0.888 µM; in series [4], 0.002 µM.

With `O=C(O)C1CN(Cc2ccc(-c3nc4ccc(C(=O)N5CCCCCC5)cc4s3)c(F)c2)C1`, the EC50 was greater than 25 µM in series [1] and 2.72 µM in series [4]. Besides, the Efficacy in series [2] amounted to 108%.

For `CC1(C)SCCN1C(=O)c1ccc2nc(-c3ccc(CN4CC(C(=O)O)C4)cc3F)sc2c1`, the EC50 is 2.68 µM in series [1] and 0.43 µM in [4]. The Efficacy was 72% in series [5] and 80% in series [2].

`O=C(O)C1CN(Cc2ccc(-c3nc4cc(Cc5ccccc5)ccc4s3)c(F)c2)C1`: the EC50 in [1] was found to be 1.21 µM; in series [4] it was 0.041 µM. In addition, the Activity in series [9] is reported as 58%.

For `CCC(c1ccc2nc(-c3ccc(CN4CC(C(=O)O)C4)cc3F)sc2c1)c1ccccn1` (single isomer, unassigned; (+)) [listing 2 of 2 here], the EC50 is 9.75 µM in series [1] and 0.52 µM in series [4].

Take `CCC1SCCN1C(=O)c1ccc2nc(-c3ccc(CN4CC(C(=O)O)C4)cc3F)sc2c1` (single isomer, unassigned; (+)) [listing 2 of 2 here]: the Efficacy was 82% in series [5] and 107% in [2]. The Ratio EC50 in series [3] stood at 23.

Take `CCC(c1ccc2nc(-c3ccc(CN4CC(C(=O)O)C4)cc3F)sc2c1)c1ccccn1` (single isomer, unassigned) [listing 1 of 2 here]: the Efficacy worked out at 82% in series [5] and 95% in series [2].

With `O=C(c1ccc2nc(-c3ccc(CN4CC(C(=O)O)C4)cc3F)sc2c1)c1ccccn1`, the EC50 in series [1] was greater than 25 µM; in series [4] it was 1.3 µM. For the same compound, the Efficacy in series [2] amounted to 50%.

For the compound `CC1SCCN1C(=O)c1ccc2nc(-c3ccc(CN4CC(C(=O)O)C4)cc3F)sc2c1` (racemic), the concentration giving a half-maximal response (EC50) in [1] was determined as 2.04 µM; in series [4], 0.042 µM. Further, the Efficacy was determined as 71% in series [5] and 90% in series [2].

As to `CCC(c1ccc2nc(-c3ccc(CN4CC(C(=O)O)C4)cc3F)sc2c1)c1ccccn1` (single isomer, unassigned) [listing 2 of 2 here], the values for the EC50 in series [1] and in series [4] were 2.06 µM and 0.1 µM, respectively.
